Experimental data as given in ChEMBL document CHEMBL1136861, “Identification of a series of benzoxazoles as potent 5-HT6 ligands” (Bioorg Med Chem Lett, 2009).

Assays:
[1] = target: T1, 5-hydroxytryptamine receptor 6 (Homo sapiens, UniProt P50406); assay: Antagonist activity at human cloned 5HT6 receptor expressed in human HeLa cells assessed as blockage of 5-HT-stimulated cAMP formation after 10 mins by radioimmunoassay; assay type: functional, cell-based
How it was run: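 HeLa cells stably transfected with human 5-HT6 receptor; antagonism read as blockade of 5-HT-stimulated cAMP formation; IC50 and Imax values determined in triplicate.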

[2] = target: T1, 5-hydroxytryptamine receptor 6; assay: Displacement of [3H]LSD from human cloned 5HT6 receptor expressed in human HeLa cells; assay type: cell-based
How it was run: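 Human 5-HT6 receptor cloned and stably expressed in HeLa cells; competition binding with [3H]-LSD as radioligand; Ki values determined in triplicate.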

T1 sequence (P50406 whole entry): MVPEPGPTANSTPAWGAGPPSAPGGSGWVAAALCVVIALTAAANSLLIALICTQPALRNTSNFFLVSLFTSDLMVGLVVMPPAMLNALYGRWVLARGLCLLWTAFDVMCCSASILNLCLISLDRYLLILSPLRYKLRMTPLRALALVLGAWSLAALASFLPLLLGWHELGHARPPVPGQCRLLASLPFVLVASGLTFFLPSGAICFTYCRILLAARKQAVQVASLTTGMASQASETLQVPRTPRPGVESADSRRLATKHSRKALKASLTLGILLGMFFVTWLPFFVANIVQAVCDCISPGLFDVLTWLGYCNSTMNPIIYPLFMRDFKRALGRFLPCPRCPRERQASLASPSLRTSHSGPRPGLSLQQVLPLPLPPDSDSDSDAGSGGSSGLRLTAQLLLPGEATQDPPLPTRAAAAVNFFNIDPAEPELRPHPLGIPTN

SMILES | IC50 [1] | Imax [1] | Ki [2]
COc1cccc(S(=O)(=O)c2cccc3oc(N4CCNCC4)nc23)c1 | 0.1 µM | 92% | –
O=S(=O)(c1cc(Cl)ccc1Cl)c1cccc2oc(N3CCNCC3)nc12 | 0.117 µM | 92% | –
O=S(=O)(c1cccc2ccccc12)c1cccc2nc(N3CCNCC3)oc12 | 0.077 µM | 96% | 0.0071 µM
CN1CCN(c2nc3c(S(=O)(=O)c4cccc5ccccc45)cccc3o2)CC1 | 0.105 µM | 83% | 0.0097 µM
O=S(=O)(c1cccc2ccccc12)c1cccc2oc(N3CCN(C4CCCC4)CC3)nc12 | – | – | 0.079 µM
O=S(=O)(c1cccc2ccccc12)c1cccc2oc(N3CCNCC3)nc12 | 0.096 µM | 97% | –
CCN1CCN(c2nc3c(S(=O)(=O)c4cccc5ccccc45)cccc3o2)CC1 | 0.248 µM | 89% | –
O=S(=O)(c1cccc(C(F)(F)F)c1)c1cccc2oc(N3CCNCC3)nc12 | 0.12 µM | 96% | –
O=S(=O)(c1cccc2ccccc12)c1cccc2oc(N3CCN(CCCc4ccccc4)CC3)nc12 | – | – | 0.127 µM
O=S(=O)(c1ccccc1)c1cccc2oc(N3CCNCC3)nc12 | – | – | 0.041 µM
